Source: PubChem
Exocytosis inh = lytic granule exocytosis inhibition; 360,000 compounds, 0.66% hits; TALL-104 LAMP-1 surface exposure, flow cytometry; cells stimulated with thapsigargin and PMA; inhibition, % at 10 µM; AID 651702;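 active means inhibition above about 55%, limit read from the data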
MT1-MMP act inh = MT1-MMP (human) activation inhibition; HT1080 RFP-PRO-GFP cells, GFP/RFP ratio fluorescence, overnight; percent of plate control window, DMSO zero; P50281; GFP/RFP ratio change, % at 20 µM; 360,000 compounds, 0.061% hits; AID 651647;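 active means GFP/RFP ratio change of at least 30% with cell ATP level not reduced by more than half and red fluorescence within 50% of control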
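Test system: HT1080 cells expressing an RFP-PRO-GFP fluorescent reporter construct / Compound dosing: single-point 20 µM compound, 1% DMSO / Schedule: cells overnight before dosing, compound overnight, 37 °C, 5% CO2 / Evaluation: GFP/RFP fluorescence ratio / Control set: DMSO and RFP-L50D-GFP cell wells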
ABCB6 inh MLPCN = human ABCB6 transporter inhibition; AID 602162; 360,000 compounds, 0.19% hits; fluorescence ratio to DMSO, % at 10 µM; Q9NP58; K562-ABCB6 porphyrin accumulation, flow cytometry, 1 h; stronger effect = lower value;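 active means fluorescence ratio to DMSO below 75%, the collection mean minus 3 SD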;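 further: signal is porphyrin accumulated inside mitochondria; 100% equals median channel fluorescence of DMSO control wells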
FGF22 binding = shifts melting point of recombinant human FGF22 | Q9HCT0 | recombinant FGF22 thermal shift, SYPRO orange fluorescence; percent of sucrose octasulfate shift, DMSO zero | activity (Tm shift, normalised), % at 9.99 µM | 340,000 compounds, 1.5% hits;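 active means mean Tm shift, scaled 0 neutral to 100 positive control, at about 1.3% or above, every replicate too, limit read from the data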
DAGLB inh = blocks human DAGLB lipase activity; Q8NCG7; HEK293T DAGLB membrane lysate, EnzChek fluorogenic substrate; inhibition, % at 5.17 µM; 340,000 compounds, 0.059% hits; AID 504411; in the data active means inhibition above about 34%;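 further: 0% = enzyme with vehicle and 100% = wells lacking enzyme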
VLA-4 inh = inhibition in a human VLA-4 binding assay | VLA-4 expressing cells, ligand binding flow cytometry | inhibition, % (about 7 µM as worked out from the volumes in the protocol) | 330,000 compounds, 0.2% hits | AID 2557; in the data active means inhibition above about 50%
* hit, by the source's call; x = not tested or not shown. An excerpt weighted towards active compounds, which were near 2% of everything screened.

SMILES	Exocytosis inh	MT1-MMP act inh	ABCB6 inh MLPCN	FGF22 binding	DAGLB inh	VLA-4 inh
CCN(CC)S(=O)(=O)c1cc(NC(=O)CN2C(=O)NC3(CCCc4ccccc43)C2=O)ccc1C (centres undefined)	1	2	90	0	1	6
O=C(COC(=O)c1ccc(O)cc1)Nc1ncc(Cl)cc1Cl	-2	0	91	44*	1	2
CCOCCCNC(=O)C(Cc1ccccc1)NS(=O)(=O)c1ccc2c(c1)c(=O)n(C)c(=O)n2C (centres undefined)	0	-1	91	0	0	33
O=C(C[C@H]1CC[C@@H]2[C@H](COC[C@H](O)CN2Cc2cccc(F)c2)O1)NCc1ccncc1	x	x	x	0	x	x
Cc1ccc(S(=O)(=O)N(C)C[C@@H]2Oc3cc(Br)ccc3S(=O)(=O)N([C@H](C)CO)C[C@@H]2C)cc1	x	x	x	0	x	x
O=C(OCc1cc([N+](=O)[O-])cc2c1OCOC2)c1ccccn1	-3	-1	97	43*	-1	2
CCOc1ccc(C(C)=O)cc1CSc1nc2nc(C)cc(C)n2n1	-4	-2	101	43*	0	1
CN(Cc1c(C(=O)N2CCc3ccccc3C2)nc2ccc(Cl)cn12)C(C1CC1)C1CC1	-3	1	94	43*	-4	11
C[C@H]1CN([C@@H](C)CO)C(=O)c2cc(-c3ccc(C#N)cc3)cnc2O[C@@H]1CN(C)CC1CCCCC1	x	x	x	0	x	x
COc1ccc2c3c(n(C)c2c1)[C@H](CO)N(Cc1ccncc1)CC31CN(C(=O)C2CCCC2)C1	x	x	x	0	x	x
O=c1sc2ccccc2c(=O)n1Cc1ccccc1F	-1	6	96	43*	-2	-1
C=CCOc1ccc(C[C@H](N)C(=O)NC[C@H]2O[C@@H](n3ccc(N)nc3=O)[C@H](O)[C@@H]2O)cc1	-8	4	101	43*	2	x
C[C@H](CO)N1C[C@H](C)[C@@H](CN(C)CC2CC2)Oc2ccc(N(C)C)cc2CC1=O	x	x	x	0	x	x
CCN(CC)C(=O)C(=O)c1ccn(-c2c(C)csc2C(=O)OC)c1	-1	3	87	43*	-2	-17
CC(=O)c1ccc(N2CC(C)(C)C2=O)cc1	0	5	102	43*	2	-4
C[C@@H]1CN([C@H](C)CO)C(=O)c2cc(NS(=O)(=O)c3ccc(F)cc3)ccc2O[C@@H]1CN(C)C(=O)Nc1ccc(C(F)(F)F)cc1	x	x	x	0	x	x
O=C(O)CC1=C(Nc2ccccc2)C(=O)N(c2ccccc2)C1c1ccc(Br)cc1 (centres undefined)	5	-3	99	43*	9	-8
Cc1ccccc1S(=O)(=O)N1C[C@H]2[C@@H](c3ccccc31)[C@@H](CO)N2C(=O)CC1CC1	x	x	x	-1	x	x
Cn1c(CNC(=O)c2ccco2)nnc1SCC(=O)Nc1c(F)cc(F)cc1Br	-4	-3	101	44*	2	-5
Cc1cc(C)c(NC(=O)COC(=O)c2cccc3c2C(=O)c2ccccc2C3=O)c(C)c1	-3	-7	99	x	0	-5
O=C(C[n+]1ccccc1)N/N=C/c1ccccc1[N+](=O)[O-]	-1	-3	101	43*	0	6
OCCC1CN(Cc2cnn(-c3ccccc3Cl)c2)CCN1Cc1ccsc1 (centres undefined)	2	6	93	49*	-1	-5
COc1ccc(Nc2ccc(Nc3ccc(OC)cc3)nn2)cc1	1	0	100	-2	0	3
CCNC(=O)c1cccc(NC(=O)CN2C(=O)NC3(CCCCC3)C2=O)c1	5	1	100	0	0	x
C[C@H](CO)N1C[C@H](C)[C@H](CN(C)Cc2ccc(C(=O)Nc3ccccc3N)cc2)Oc2ccc(NC(=O)CCC(F)(F)F)cc2C1=O	x	x	x	0	x	x
SMILES	Exocytosis inh	MT1-MMP act inh	ABCB6 inh MLPCN	FGF22 binding	DAGLB inh	VLA-4 inh
O=C(O)C1C(c2ccccc2)c2ccccc2C(O)C1CO (centres undefined)	4	-2	109	43*	0	x
COc1cc(/C=C2/C(=O)NN(c3cccc(C)c3)C2=O)cc([N+](=O)[O-])c1O	-4	11	91	x	16	4
C/C(=N/NC(=O)OC(C)(C)C)c1ccco1	-3	1	100	44*	0	15
C=CCc1cc(Cl)ccc1OCCCNCCO	0	0	89	44*	-6	16
OCC#Cc1ncc(C(F)(F)F)cc1Cl	3	0	105	43*	-1	-8
Cn1c(SCC(=O)N/N=C/c2ccco2)nc2ccccc21	4	4	99	43*	-2	13
O=C(O)CCc1ccc(S(=O)(=O)N2CCOCC2)cc1	2	2	96	x	3	-3
CN(Cc1ccccc1)c1nc2c(c(=O)n(C)c(=O)n2C)n1CCCc1ccccc1	66*	4	86	x	-5	1
Cc1ccc(-c2csc(N/N=C/c3ccco3)n2)cc1	-3	-9	97	x	1	1
CC(C)C[C@H]1CN=C(Nc2ccccc2)N1CC1CCCC1	1	5	97	0	0	-4
COCC(=O)N1[C@H](CO)[C@H](c2ccccc2)C12CN(C(=O)Cc1ccccn1)C2	x	x	x	1	x	x
Cn1nc(C(F)(F)F)c(/C=N/OC(=O)c2ccccc2)c1Cl	57*	-1	103	x	-5	0
COc1cc(NC(=O)CNC(c2ccccc2)c2ccccc2)cc(OC)c1OC	11	1	97	0	0	38
CC(=O)Nc1cccn(Cc2c(Cl)cccc2Cl)c1=O	-5	1	97	43*	0	13
O=C(Cc1c(Cl)cccc1Cl)Nc1cccnc1	0	0	102	43*	0	3
CCNC(=O)COC(=O)/C=C/c1cccc([N+](=O)[O-])c1	-8	-10	102	43*	-2	-4
Cc1ccc2cccc(Oc3ncnc4sc(C)c(C)c34)c2n1	-3	-4	101	43*	-1	1
Cc1ccccc1Nc1nc(NCc2ccco2)c2ccccc2n1	82*	-5	98	0	-1	2
O=C(O)c1ccccc1C(=O)N1N=C2/C(=C/c3cccc([N+](=O)[O-])c3)CCCC2C1c1cccc([N+](=O)[O-])c1 (centres undefined)	-1	3	92	2.3*	6	-3
C(=N\Nc1ncnc2nc[nH]c12)/c1cccs1	0	4	100	43*	1	29
C[C@H](CO)N1C[C@H](C)[C@@H](CN(C)Cc2ccc(Cl)c(Cl)c2)Oc2ccc(NC(=O)C3CCCCC3)cc2CC1=O	x	x	x	-1	x	x
O=[N+]([O-])c1ccc(N=Nc2ccc(O)cc2O)cc1	2	1	94	x	2	-6
